Data as given in ChEMBL document CHEMBL1649137, “Genetic analysis of factors affecting susceptibility of Bacillus subtilis to daptomycin” (2009).
Values after ≈ are worked out from the molar mass of the structure shown.

How the values were obtained:
Bacillus subtilis [1] = experiment: Decrease in yvzA gene expression in Bacillus subtilis W168 by microarray analysis; assay type: functional
Method in brief: (§1)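 W168 grown in Ca2+-supplemented Mueller-Hinton broth at 37°C to OD600 0.4, split, and one half exposed to 1 μg/ml daptomycin for 20 min. Total RNA from three biological replicates; cDNA labeled with Alexa Fluor 555/647 and co-hybridized at 42°C for 16–18 h. Genes with summed intensity <20 or SD > mean were dropped. Fold change is treated/untreated signal, from ≥6 spot measurements.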

Bacillus subtilis [2] = experiment: Induction of rodA gene expression in Bacillus subtilis W168 by microarray analysis; assay type: functional; method in brief: as §1
Bacillus subtilis [3] = experiment: Induction of ydjP gene expression in Bacillus subtilis W168 by microarray analysis; assay type: functional; method in brief: as §1
Bacillus subtilis [4] = experiment: Antibacterial activity against des gene-deficient Bacillus subtilis W168 mutant with alteration in membrane composition at 25 degC by liquid growth inhibition assay; assay type: functional
Method in brief: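 Mid-log cells diluted to 5 × 10^5 CFU/ml in Mueller-Hinton broth with 50 mg/liter Ca2+. At least 10 concentrations near the predicted MIC, plus an untreated control, present from the start. Growth followed by OD600. Inhibition: final 24 h OD600 <0.05. MIC is the mode of at least triplicates.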

Bacillus subtilis [5] = experiment: Antibacterial activity against psd gene-deficient Bacillus subtilis CU1065 mutant by liquid growth inhibition assay; assay type: functional
Method in brief: (§2)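 Daptomycin MIC by liquid growth inhibition. Overnight cultures diluted 1:100, grown to mid-log, rediluted to 5 × 10^5 CFU/ml in Mueller-Hinton broth with 50 mg/liter Ca2+. At least 10 concentrations near the predicted MIC, plus a no-drug control, added at start; 200 μl. OD600 read every 20 min for 24 h at 37°C with shaking. Inhibition: 24 h OD600 <0.05. MIC is the mode of at least triplicates.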

Bacillus subtilis [6] = experiment: Antibacterial activity against liaH gene-deficient Bacillus subtilis CU1065 mutant by liquid growth inhibition assay
Bacillus subtilis [7] = experiment: Antibacterial activity against yhcYZ gene-deficient Bacillus subtilis CU1065 mutant by liquid growth inhibition assay; assay type: functional; method in brief: as §2
Bacillus subtilis [8] = experiment: Decrease in ywhE gene expression in Bacillus subtilis W168 by microarray analysis; assay type: functional; method in brief: as §1
Bacillus subtilis [9] = experiment: Decrease in yitI gene expression in Bacillus subtilis W168 by microarray analysis; assay type: functional; method in brief: as §1
Bacillus subtilis [10] = experiment: Antibacterial activity against sigM gene-deficient Bacillus subtilis CU1065 mutant by liquid growth inhibition assay; assay type: functional; method in brief: as §2
Bacillus subtilis [11] = experiment: Antibacterial activity against mprF and pspA gene-deficient Bacillus subtilis CU1065 mutant by liquid growth inhibition assay; assay type: functional; method in brief: as §2
Bacillus subtilis [12] = experiment: Induction of ydaH gene expression in Bacillus subtilis W168 by microarray analysis; assay type: functional; method in brief: as §1
Bacillus subtilis [13] = experiment: Antibacterial activity against liaGFSR gene-deficient Bacillus subtilis W168 mutant by liquid growth inhibition assay; assay type: functional; method in brief: as §2
Bacillus subtilis [14] = experiment: Induction of liaG gene expression in Bacillus subtilis W168 by microarray analysis; assay type: functional; method in brief: as §1
Bacillus subtilis [15] = experiment: Antibacterial activity against sigMWX and liaIH gene-deficient Bacillus subtilis CU1065 mutant by liquid growth inhibition assay; assay type: functional; method in brief: as §2
Bacillus subtilis [16] = experiment: Antibacterial activity against liaIH and mprF gene-deficient Bacillus subtilis W168 mutant by liquid growth inhibition assay; assay type: functional; method in brief: as §2
Bacillus subtilis [17] = experiment: Decrease in ydgK gene expression in Bacillus subtilis W168 by microarray analysis; assay type: functional; method in brief: as §1
Bacillus subtilis [18] = experiment: Induction of yxjI gene expression in Bacillus subtilis W168 by microarray analysis; assay type: functional
Method in brief: (§3)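 W168 cultures in Mueller-Hinton broth with 50 mg/liter Ca2+, 37°C with shaking, grown to mid-log phase (OD600 0.4) from a 1:1,000 overnight dilution. Split: one half given 1 μg/ml daptomycin for 20 min, the other left untreated. Total RNA from three biological replicates; cDNA labeled with Alexa Fluor 555 or 647 and hybridized 16 to 18 h at 42°C. Induction = treated/untreated signal intensity, duplicate spots on three arrays.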

Bacillus subtilis [19] = experiment: Induction of yvrL gene expression in Bacillus subtilis W168 by microarray analysis; assay type: functional; method in brief: as §3
Bacillus subtilis [20] = experiment: Decrease in yvzC gene expression in Bacillus subtilis W168 by microarray analysis; assay type: functional; method in brief: as §1
Bacillus subtilis [21] = experiment: Decrease in ywdD gene expression in Bacillus subtilis W168 by microarray analysis; assay type: functional; method in brief: as §1
Bacillus subtilis [22] = experiment: Antibacterial activity against Bacillus subtilis CU1065 mutant with mprF gene overexpression by liquid growth inhibition assay; assay type: functional; method in brief: as §2
Bacillus subtilis [23] = experiment: Decrease in yknU gene expression in Bacillus subtilis W168 by microarray analysis; assay type: functional; method in brief: as §1
Bacillus subtilis [24] = experiment: Antibacterial activity against Bacillus subtilis W168 mutant by liquid growth inhibition assay; assay type: functional; method in brief: as §2
Bacillus subtilis [25] = experiment: Antibacterial activity against liaF gene-deficient Bacillus subtilis W168 mutant by liquid growth inhibition assay; assay type: functional; method in brief: as §2
Bacillus subtilis [26] = experiment: Antibacterial activity against sigXM gene-deficient Bacillus subtilis CU1065 double mutant by liquid growth inhibition assay; assay type: functional; method in brief: as §2
Bacillus subtilis [27] = experiment: Antibacterial activity against sigX gene-deficient Bacillus subtilis CU1065 mutant by liquid growth inhibition assay; assay type: functional; method in brief: as §2
Bacillus subtilis [28] = experiment: Induction of ywaC gene expression in Bacillus subtilis W168 by microarray analysis; assay type: functional; method in brief: as §3
Bacillus subtilis [29] = experiment: Antibacterial activity against sigW gene-deficient Bacillus subtilis CU1065 mutant by liquid growth inhibition assay; assay type: functional; method in brief: as §2
Bacillus subtilis [30] = experiment: Antibacterial activity against liaH and yhcYZ gene-deficient Bacillus subtilis W168 mutant by liquid growth inhibition assay; assay type: functional; method in brief: as §2
Bacillus subtilis [31] = experiment: Induction of sdpI gene expression in Bacillus subtilis W168 by microarray analysis; assay type: functional; method in brief: as §1
Bacillus subtilis [32] = experiment: Induction of yhcZ gene expression in Bacillus subtilis W168 by microarray analysis; assay type: functional; method in brief: as §1
Bacillus subtilis [33] = experiment: Induction of yhdL gene expression in Bacillus subtilis W168 by microarray analysis; assay type: functional; method in brief: as §1
Bacillus subtilis [34] = experiment: Antibacterial activity against psd and mprF gene-deficient Bacillus subtilis CU1065 mutant by liquid growth inhibition assay; assay type: functional; method in brief: as §2
Bacillus subtilis [35] = experiment: Antibacterial activity against sigMWX gene-deficient Bacillus subtilis CU1065 triple mutant by liquid growth inhibition assay; assay type: functional; method in brief: as §2
Bacillus subtilis [36] = experiment: Decrease in fabHB gene expression in Bacillus subtilis W168 by microarray analysis; assay type: functional; method in brief: as §1
Bacillus subtilis [37] = experiment: Antibacterial activity against mprF gene-deficient Bacillus subtilis CU1065 mutant by liquid growth inhibition assay; assay type: functional; method in brief: as §2
Bacillus subtilis [38] = experiment: Antibacterial activity against des and pspA gene-deficient Bacillus subtilis W168 mutant by liquid growth inhibition assay
Bacillus subtilis [39] = experiment: Induction of yebC gene expression in Bacillus subtilis W168 by microarray analysis; assay type: functional; method in brief: as §1
Bacillus subtilis [40] = experiment: Antibacterial activity against Bacillus subtilis CU1066 with depletion in pgsA gene by liquid growth inhibition assay; assay type: functional; settings: CU1065, in the assay text read “CU1065” for “CU1066”
Method in brief: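 Liquid growth inhibition in Mueller-Hinton broth with 50 mg/liter Ca2+. Overnight cultures diluted 1:100, grown to mid-log, rediluted to 5 × 10^5 CFU/ml, then given at least 10 daptomycin concentrations near the predicted MIC plus a drug-free control. OD600 read every 20 min for 24 h at 37°C with shaking. MIC is the mode of at least triplicates of the lowest concentration giving final OD600 <0.05.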

Bacillus subtilis [41] = experiment: Antibacterial activity against sigWM gene-deficient Bacillus subtilis CU1065 double mutant by liquid growth inhibition assay; assay type: functional; method in brief: as §2
Bacillus subtilis [42] = experiment: Decrease in yisY gene expression in Bacillus subtilis W168 by microarray analysis; assay type: functional; method in brief: as §1
Bacillus subtilis [43] = experiment: Induction of murB gene expression in Bacillus subtilis W168 by microarray analysis; assay type: functional; method in brief: as §1

CCCCCCCCCC(=O)N[C@@H](Cc1c[nH]c2ccccc12)C(=O)N[C@H](CC(N)=O)C(=O)N[C@@H](CC(=O)O)C(=O)N[C@@H]1C(=O)NCC(=O)N[C@@H](CCCN)C(=O)N[C@@H](CC(=O)O)C(=O)N[C@H](C)C(=O)N[C@@H](CC(=O)O)C(=O)NCC(=O)N[C@H](CO)C(=O)N[C@@H]([C@H](C)CC(=O)O)C(=O)N[C@@H](CC(=O)c2ccccc2N)C(=O)O[C@@H]1C
fold change (FC) (Bacillus subtilis [1]): 10 | fold change (FC) (Bacillus subtilis [2]): 2.7 | fold change (FC) (Bacillus subtilis [3]): 2 | MIC (Bacillus subtilis [4]): 0.4 µg/mL (≈ 0.247 µM) | MIC (Bacillus subtilis [5]): 1 µg/mL (≈ 0.617 µM) | MIC (Bacillus subtilis [6]): 0.4 µg/mL (≈ 0.247 µM) | MIC (Bacillus subtilis [7]): 0.8 µg/mL (≈ 0.494 µM) | fold change (FC) (Bacillus subtilis [8]): 0.4 | fold change (FC) (Bacillus subtilis [9]): 2.9 | MIC (Bacillus subtilis [10]): 0.8 µg/mL (≈ 0.494 µM) | MIC (Bacillus subtilis [11]): 0.5 µg/mL (≈ 0.309 µM) | fold change (FC) (Bacillus subtilis [12]): 6.2 | MIC (Bacillus subtilis [13]): 0.5 µg/mL (≈ 0.309 µM) | fold change (FC) (Bacillus subtilis [14]): 283 | MIC (Bacillus subtilis [15]): 0.2 µg/mL (≈ 0.123 µM) | MIC (Bacillus subtilis [16]): 0.2 µg/mL (≈ 0.123 µM) | fold change (FC) (Bacillus subtilis [17]): 0.5 | fold change (FC) (Bacillus subtilis [18]): 2.1 | fold change (FC) (Bacillus subtilis [19]): 535 | fold change (FC) (Bacillus subtilis [20]): 26 | fold change (FC) (Bacillus subtilis [21]): 5.3 | MIC (Bacillus subtilis [22]): 1.3 µg/mL (≈ 0.802 µM) | fold change (FC) (Bacillus subtilis [23]): 7.8 | MIC (Bacillus subtilis [24]): 1 µg/mL (≈ 0.617 µM) | MIC (Bacillus subtilis [25]): 1 µg/mL (≈ 0.617 µM) | MIC (Bacillus subtilis [26]): 0.6 µg/mL (≈ 0.37 µM) | MIC (Bacillus subtilis [27]): 1 µg/mL (≈ 0.617 µM) | fold change (FC) (Bacillus subtilis [28]): 3.5 | MIC (Bacillus subtilis [29]): 0.8 µg/mL (≈ 0.494 µM) | MIC (Bacillus subtilis [30]): 0.2 µg/mL (≈ 0.123 µM) | fold change (FC) (Bacillus subtilis [31]): 8.9 | fold change (FC) (Bacillus subtilis [32]): 2.2 | fold change (FC) (Bacillus subtilis [33]): 2.5 | MIC (Bacillus subtilis [34]): 0.9 µg/mL (≈ 0.555 µM) | MIC (Bacillus subtilis [35]): 0.6 µg/mL (≈ 0.37 µM) | fold change (FC) (Bacillus subtilis [36]): 2.8 | MIC (Bacillus subtilis [37]): 0.5 µg/mL (≈ 0.309 µM) | MIC (Bacillus subtilis [38]): 0.9 µg/mL (≈ 0.555 µM) | fold change (FC) (Bacillus subtilis [39]): 3.6 | MIC (Bacillus subtilis [40]): 8 µg/mL (≈ 4.94 µM) | MIC (Bacillus subtilis [41]): 0.7 µg/mL (≈ 0.432 µM) | fold change (FC) (Bacillus subtilis [42]): 0.5 | fold change (FC) (Bacillus subtilis [43]): 2
